Measured values published in ChEMBL document CHEMBL1649391, “A systematic protocol for the characterization of Hsp90 modulators” (Bioorg Med Chem, 2011).
Activity calls are given as the source filed them. No cut-off for these calls is given here.

Experiments:
[1] = biological target: Heat shock protein HSP 90-beta (Homo sapiens) (UniProt P08238); experiment: Inhibition of HSP90 in human MCF7 cells assessed as degradation of Hsp70 protein up to 50 uM after 48 hrs by Western blotting; format: cell-based
Summary of the method: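 MCF-7 cells were grown in DMEM/F-12 with nonessential amino acids, 2 mM glutamine, penicillin/streptomycin and 10% FBS at 37 °C and 5% CO2. Cells were seeded at 1×10⁶ per dish and left to attach overnight. They were then exposed to varying compound concentrations for 48 h, harvested, and Western blotted for Hsp90 client proteins and Hsp70.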

[2] = biological target: T1, Heat shock protein HSP 90 (Oryctolagus cuniculus) (UniProt P11500); experiment: Modulation proteolytic fingerprint of HSP90 in rabbit reticulocyte lysates at 10 uM after 5 mins by SDS-PAGE analysis in presence of 125 ug/ml of trypsin
T1 sequence (whole entry): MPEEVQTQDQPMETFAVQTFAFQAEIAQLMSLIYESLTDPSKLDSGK
Summary of the method: (§1)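 TnT rabbit reticulocyte lysate (50% v/v) with an ATP-regenerating system (10 mM creatine phosphate, 20 units/mL creatine phosphokinase) and 75 mM KCl. Drug or vehicle was added for 5 min at 37 °C, then the mix was chilled. TPCK-trypsin (0, 50 or 125 μg/ml) was added on ice for 6 min. Reactions were stopped by boiling in SDS sample buffer, then run on SDS-PAGE and Western blotted with antibodies to the Hsp90 N-terminus and C-terminus.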

LNCaP [3] = experiment: Antiproliferative activity against human LNCAP cells; format: functional, cell-based
[4] = biological target: Heat shock protein HSP 90-beta (Homo sapiens) (UniProt P08238); experiment: Inhibition of HSP90 binding to Cdc37 in human SKBR-3 cells by Western blotting; format: cell-based
Summary of the method: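 SKBr-3 cells were treated for 24 h at 0–10 μM. Cells were lysed in NP-40/molybdate Tris buffer pH 7.4 for 2 h at 4 °C, then centrifuged. Lysate protein (500 μg) was immunoprecipitated with anti-Hsp90 for 2 h, then with protein G agarose overnight at 4 °C. Washed precipitates were immunoblotted for Hsp90 and Cdc37.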

[5] = biological target: Heat shock protein HSP 90-beta (Homo sapiens) (UniProt P08238); experiment: Displacement of geldanamycin bound sepharose from HSP90 after 5 mins by affinity chromatography analysis
Summary of the method: (§2)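 Lysate with the ATP-regenerating mix was preincubated for 5 min at 37 °C, then loaded onto novobiocin-epoxy-sepharose or onto geldanamycin-derivatized AffiGel beads blocked with BSA. Columns were washed with 20 volumes of buffer containing 0.15 M NaCl. Bound Hsp90 was eluted with a linear 0–5 mM compound gradient in the dark at 4 °C. Eluates were run on 12.5% SDS-PAGE and immunoblotted for Hsp90.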

[6] = biological target: T1, Heat shock protein HSP 90 (Oryctolagus cuniculus); experiment: Modulation proteolytic fingerprint of HSP90 in rabbit reticulocyte lysates at 20 uM after 5 mins by SDS-PAGE analysis in presence of 125 ug/ml of trypsin; summary of the method: as §1
[7] = biological target: Heat shock protein HSP 90-alpha (Homo sapiens) (UniProt P07900); experiment: Inhibition of human HSP90alpha expressed in yeast PP30 cells co-expressing HSF-lacZ reporter assessed as inhibition of heat stress-induced response at 100 uM after 3 hrs; format: cell-based
Summary of the method: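 Yeast PP30 carrying human Hsp90α as its sole Hsp90 was transformed with a 3×HSE-lacZ reporter and grown at 30 °C in uracil-dropout 2% glucose medium to 2–3×10⁶ cells/ml. Cells were treated with compound, then heat-shocked for 1 h at 39 °C. In lysates, β-galactosidase was read with ONPG in buffer Z pH 7.0 at 30 °C, stopped with Na2CO3, read at OD420 and normalized to protein.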

[8] = Ratio of compound IC50 to KU135 IC50 for human LNCaP-LN3 cells; format: functional
LNCaP [9] = experiment: Ratio of compound IC50 to KU135 IC50 for human LNCAP cells; format: functional
[10] = biological target: Heat shock protein HSP 90-beta (Homo sapiens) (UniProt P08238); experiment: Displacement of novobiocin bound sepharose from HSP90 after 5 mins by affinity chromatography analysis; summary of the method: as §2

Chain of Heat shock protein HSP 90-beta (Homo sapiens) (P08238 whole entry): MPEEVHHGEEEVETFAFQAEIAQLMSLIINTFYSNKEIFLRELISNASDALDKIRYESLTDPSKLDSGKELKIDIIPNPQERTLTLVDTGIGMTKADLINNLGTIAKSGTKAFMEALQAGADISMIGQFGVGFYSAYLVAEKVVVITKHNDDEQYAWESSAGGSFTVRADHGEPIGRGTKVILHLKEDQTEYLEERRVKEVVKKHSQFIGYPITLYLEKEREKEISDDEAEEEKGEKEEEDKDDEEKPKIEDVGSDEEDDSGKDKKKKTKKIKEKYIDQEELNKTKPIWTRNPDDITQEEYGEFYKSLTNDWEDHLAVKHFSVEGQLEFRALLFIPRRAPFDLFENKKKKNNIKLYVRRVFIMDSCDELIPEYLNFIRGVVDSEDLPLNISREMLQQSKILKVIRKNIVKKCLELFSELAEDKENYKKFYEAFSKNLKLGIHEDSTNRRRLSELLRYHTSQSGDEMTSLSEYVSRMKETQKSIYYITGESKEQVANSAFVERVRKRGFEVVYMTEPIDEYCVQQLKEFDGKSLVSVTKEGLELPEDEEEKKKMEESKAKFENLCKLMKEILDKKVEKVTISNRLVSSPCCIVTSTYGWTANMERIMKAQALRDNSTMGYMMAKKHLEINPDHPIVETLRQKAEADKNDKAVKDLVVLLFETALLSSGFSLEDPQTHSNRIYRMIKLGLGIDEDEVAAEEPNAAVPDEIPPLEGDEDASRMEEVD

SMILES | Activity [1] | Activity [2] | Activity (LNCaP [3]) | Activity [4] | Activity [5] | Activity [6] | also measured
CO[C@@H]1[C@@H](OC(=O)c2ccc(C)[nH]2)[C@@H](O)[C@@H](Oc2ccc3c(O)c(NC(=O)c4c[nH]c(C(=O)Nc5c(O)c6ccc(O[C@H]7OC(C)(C)[C@H](OC)[C@@H](OC(=O)c8ccc(C)[nH]8)[C@H]7O)c(C)c6oc5=O)c4C)c(=O)oc3c2C)OC1(C)C | inactive | Active | inactive | – | – | – | –
CC1=C(O)C(=O)C=C2C1=CC=C1[C@@]2(C)CC[C@@]2(C)[C@@H]3C[C@](C)(C(=O)O)CC[C@]3(C)CC[C@]12C | inactive | – | inactive | Dose-dependent effect | Active | Active | –
CO[C@@H]1[C@@H](O)[C@@H](O)[C@H](Oc2ccc3cc(NC(C)=O)c(=O)oc3c2C)OC1(C)C | inactive | Active | – | – | – | – | –
CO[C@@H]1[C@@H](O)[C@@H](O)[C@H](Oc2ccc3cc(NC(=O)CCCCCCC(=O)Nc4cc5ccc(O[C@H]6OC(C)(C)[C@@H](OC)[C@H](O)[C@@H]6O)cc5oc4=O)c(=O)oc3c2C)OC1(C)C | inactive | Active | – | – | – | – | –
COc1cccc(-c2cc(C(=O)Nc3cc4ccc(O[C@@H]5OC(C)(C)[C@H](OC)[C@@H](O)[C@H]5O)c(OC)c4oc3=O)ccc2OC)c1 | inactive | Active | inactive | – | – | – | –
CC(=O)O[C@@H]1C[C@H]2C(C)(C)C(=O)C=C[C@]2(C)[C@H]2CC[C@@]3(C)[C@H](c4ccoc4)OC(=O)[C@H]4O[C@]43[C@@]21C | inactive | – | inactive | Dose-dependent effect | Active | Active | –
CO[C@@H]1[C@@H](O)[C@@H](O)[C@H](Oc2ccc3cc(NC(C)=O)c(=O)oc3c2)OC1(C)C | inactive | Active | – | – | – | – | –
COc1cccc(-c2cc(C(=O)Nc3cc4cc(OC)c(OC(C)=O)c(C)c4oc3=O)ccc2OC)c1 | inactive | Active | – | – | – | – | Activity [7]: Active; Ratio IC50 [8]: 1000; Ratio IC50 (LNCaP [9]): 1000
O=C(O)CCc1nn(Cc2ccc(Cl)cc2Cl)c2cc(C(F)(F)F)ccc12 | inactive | – | inactive | Dose-dependent effect | Active | Active | –
CO[C@@H]1[C@@H](OC(N)=O)[C@@H](O)[C@H](Oc2ccc3c(O)c(NC(=O)c4ccc(O)c(CC=C(C)C)c4)c(=O)oc3c2C)OC1(C)C [NOVOBIOCIN] | inactive | Active | – | – | – | – | Activity [10]: inactive; Activity [7]: Active; IC50 (LNCaP [3]): 420 nM
